Bioassay records from PubChem BioAssay.
IDE cell inh = cellular human IDE inhibition. inhibition, % at 5.59 µM. HEK cells, FAbetaB cleavage, fluorescence polarization. P14735. 320,000 tested, 0.41% active;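 active = percent inhibition above the average of all tested compounds plus 3 SD, set per screening campaign, cut at about 16% in these data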;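 also: IDE supplied by intact live HEK cells; FP after avidin binding of uncleaved biotin substrate so inhibition keeps polarization high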
IDE cell activ = activators of human insulin-degrading enzyme in cells; HEK cells, FAbeta-B cleavage, fluorescence polarization; 0% vehicle, 100% cell-free pure enzyme wells; 340,000 tested, 0.073% active; P14735; activation, % at 5.96 µM; AID 493087;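 active = activation above the mean of all tested compounds plus 3 SD, set per screening campaign, cut at about 17% in these data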
TPT1 inh = blocks Candida albicans tRNA 2'-phosphotransferase; AID 1962; inhibition, % at 5 µM; 300,000 tested, 0.81% active; recombinant caTPT1, FP RNA substrate dephosphorylation;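 active = inhibition above the mean of all tested compounds plus 3 SD, set per screening campaign, cut at about 24% in these data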
CSN deneddyl inh = inhibitors of human CSN-mediated cullin deneddylation | Q92905 | Purified CSN, SCF-Nedd8-OG deneddylation, fluorescence polarization | inhibition, % at 12.5 µM | 360,000 tested, 0.38% active;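 active = pattern-corrected inhibition above about 35%, with an unprinted fluorescence ratio check between 0.5 and 1.5, limit read from the data, passing the limit was not always enough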
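Assay system: purified human Csn5 enzyme expressed in HEK293T cells; measure: % inhibition; also added: SCFSkp2-Nedd8OG substrate at 10 nM final; technique: fluorescence polarization; times: reaction 90 min, room temperature; medium: Tris buffer pH 7.5, NaCl, DTT, Tween-20, trehalose, ovalbumin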
Tb MetRS inh = Trypanosoma brucei MetRS inhibition; purified T. brucei MetRS, ATP depletion, Kinase-Glo luminescence; 360,000 tested, 0.4% active; inhibition, % at 11.9 µM;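 active = inhibition above a per-plate cutoff of the control wells' mean inhibition plus 3 SD, cut at about 5.5% in these data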
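assay system = parasite MetRS enzyme | timing = 15 min preincubation, 2 h reaction, all 25 °C | evaluation = percent inhibition relative to median high and low control wells | medium = HEPES buffer containing pyrophosphatase, BSA, spermine, DTT | compound = single dose, 11.9 µM final nominal, 0.9% final DMSO | detection = Kinase-Glo luminescence, ATP depletion format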
HNF4A DNA FP = change in binding of human HNF4 alpha to DNA | HNF4a-FITC DNA binding, fluorescence polarization, 1 h | activity change, % at 10 µM | P41235 | 360,000 tested, 0.3% active; in the data active = activity change above about 30%, passing the limit was not always enough
Target sequence (P41235 whole entry, looked up): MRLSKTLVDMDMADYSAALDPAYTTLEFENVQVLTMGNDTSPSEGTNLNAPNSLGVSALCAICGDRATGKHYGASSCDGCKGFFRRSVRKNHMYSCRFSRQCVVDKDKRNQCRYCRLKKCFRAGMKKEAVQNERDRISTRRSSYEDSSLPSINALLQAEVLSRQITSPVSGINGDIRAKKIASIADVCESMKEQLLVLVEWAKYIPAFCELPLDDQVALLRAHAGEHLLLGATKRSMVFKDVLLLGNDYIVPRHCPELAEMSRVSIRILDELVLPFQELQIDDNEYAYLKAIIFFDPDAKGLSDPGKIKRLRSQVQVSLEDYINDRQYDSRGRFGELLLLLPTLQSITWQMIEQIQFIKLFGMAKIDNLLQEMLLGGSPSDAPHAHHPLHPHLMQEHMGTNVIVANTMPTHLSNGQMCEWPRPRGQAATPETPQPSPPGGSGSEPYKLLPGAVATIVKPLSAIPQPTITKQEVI
caTPT1 confirm = TPT1 (C. albicans) inhibition, confirmation | shares compounds with TPT1 inh | recombinant caTPT1, fluorescence polarization, RNase T1 coupled | inhibition, % at 5 µM | 2,400 tested, 74% active | AID 2149;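 active = inhibition above the primary screen limit, the mean inhibition of all tested compounds plus 3 SD, cut at about 25% in these data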
RNase T1 inh = counter-screen for TPT1 inhibitors: inhibitors of Aspergillus oryzae RNase T1. shares compounds with TPT1 inh. RNase T1 cleavage, fluorescence polarization, 1536-well. inhibition, % at 5 µM. 2,400 tested, 83% active;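 active = inhibition above the solvent-only control well mean plus 3 SD, limit set per screening run, cut at about 23% in these data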;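 also: inhibitors block cleavage so intact labeled substrate keeps polarization high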
A number is an active result. A selection: hits, their analogues and other compounds. The true share with any hit is near 1.7%.

O=C(N/N=C/c1sc(N2CCOCC2)nc1-c1ccccc1)c1cccc(S(=O)(=O)N2CCOCC2)c1 was read as IDE cell inh inactive, IDE cell activ inactive, TPT1 inh 59.6, CSN deneddyl inh inactive, Tb MetRS inh inactive, HNF4A DNA FP inactive, caTPT1 confirm 60.4 and RNase T1 inh 69.2.
For N#C/C(=C\c1cc(O)c(O)c(O)c1)C(N)=O the results were IDE cell inh inactive, IDE cell activ inactive, TPT1 inh 33, CSN deneddyl inh inactive, Tb MetRS inh inactive, HNF4A DNA FP inactive, caTPT1 confirm 27 and RNase T1 inh 36.
Screening COCCCn1cnnc1SC(C)C(=O)Nc1ccc(S(=O)(=O)N2CCOCC2)cc1 (stereo not given) returned IDE cell inh inactive, IDE cell activ inactive, CSN deneddyl inh inactive, Tb MetRS inh inactive and HNF4A DNA FP inactive.
For COc1cccc(C2CCCCN2Cc2nc(-c3ccc(C)o3)oc2C)c1 (stereo not given) the results were IDE cell inh inactive, IDE cell activ inactive, TPT1 inh 27, CSN deneddyl inh inactive, Tb MetRS inh inactive, HNF4A DNA FP inactive, caTPT1 confirm 31 and RNase T1 inh 41.
For O=C(N/C=C/c1ccco1)Nc1cccc(Cl)c1 the results were IDE cell inh inactive, TPT1 inh 34.3, CSN deneddyl inh inactive, Tb MetRS inh inactive, HNF4A DNA FP inactive, caTPT1 confirm inactive and RNase T1 inh inactive.
`CCN1CCN(c2c(/C=C3\SC(=S)N(Cc4ccco4)C3=O)c(C)c(C#N)c(=O)n2C)CC1` gave IDE cell inh 66, IDE cell activ inactive, TPT1 inh 161, CSN deneddyl inh inactive, Tb MetRS inh inactive, HNF4A DNA FP inactive, caTPT1 confirm 181 and RNase T1 inh 172.
Screening CCCn1c(N)c(N(CCOC)C(=O)c2ccc(S(=O)(=O)N3CCOCC3)cc2)c(=O)[nH]c1=O returned IDE cell activ inactive, CSN deneddyl inh inactive, Tb MetRS inh inactive and HNF4A DNA FP inactive.
`COc1ccc(-c2cnc(C(O)c3ccc(C(C)(C)C)cc3)[nH]2)cc1` (stereo not given) gave CSN deneddyl inh inactive, Tb MetRS inh inactive and HNF4A DNA FP inactive.
For COC(=O)C(Cc1ccc(OC(=O)c2ccc(C)cc2)cc1)N1Cc2ccccc2C1=O (stereo not given) the results were IDE cell inh inactive, IDE cell activ inactive, TPT1 inh inactive, CSN deneddyl inh inactive, Tb MetRS inh inactive and HNF4A DNA FP inactive.
For CCOC(=O)c1ccc(N2CC(O)=C(c3nc4ccccc4c(=O)[nH]3)C2=N)cc1 the results were IDE cell inh inactive, IDE cell activ inactive, TPT1 inh 47, CSN deneddyl inh inactive, Tb MetRS inh inactive, HNF4A DNA FP inactive, caTPT1 confirm 41 and RNase T1 inh 52.
Screening Cc1ccccc1CN1CCC(CNC(=O)C2CCCN(c3ncnc4c3nc3n4CCCCC3)C2)CC1 (stereo not given) returned IDE cell inh inactive, IDE cell activ inactive, TPT1 inh inactive, CSN deneddyl inh inactive, Tb MetRS inh inactive and HNF4A DNA FP inactive.
Screening O=C(NCc1ccc(Cl)cc1)c1csc(-c2cccnc2)n1 returned IDE cell inh inactive, IDE cell activ inactive, TPT1 inh inactive, CSN deneddyl inh inactive, Tb MetRS inh inactive and HNF4A DNA FP inactive.
COc1ccc(NC(=O)c2cccc(-n3c(C)ccc3C)c2)c(OC)c1 was read as IDE cell inh inactive, IDE cell activ inactive, TPT1 inh inactive, CSN deneddyl inh inactive, Tb MetRS inh inactive and HNF4A DNA FP inactive.
For N=C1/C(=C/c2coc3ccccc3c2=O)C(=O)N=C2SC(c3ccco3)=NN12 the results were IDE cell inh inactive, TPT1 inh 59, CSN deneddyl inh inactive, Tb MetRS inh inactive, HNF4A DNA FP inactive, caTPT1 confirm 88 and RNase T1 inh 97.
